# Results collected from several papers.
# Each line is one published result; the experiments were not run side by side.
# Target: Serine/threonine-protein kinase NIM1 (NIM1K, Homo sapiens, UniProt Q8IY84)
SMILES,observed,method,concentration,remaining binding [%]
CN(C)c1nccc(-c2cnc3ncccn23)n1,binding,,1 µM,67
O=C(NCC1CCOCC1)c1n[nH]cc1NC(=O)c1c(F)cccc1F,binding,competition with immobilised ligand,1 µM,97
Nc1ncc2c(n1)-c1c([nH]c3ccc(C#CC4CC4)cc13)CCCC2,binding,competition with immobilised ligand,1 µM,61
COc1cccc(CNC(=O)c2nc3scc(COCc4ccc(C(=O)O)cc4)c3c(=O)[nH]2)c1,cell-free assay,competition with immobilised ligand,1 µM,100
CCN1CCN(Cc2ccc(C(=O)Nc3ccc(C)c(Oc4ccc5c(c4)CC(=O)N5)c3)cc2C(F)(F)F)CC1,binding,competition with immobilised ligand,1 µM,100
COc1ccnn2ncc(-c3ccnc(N(C)C)n3)c12,binding,,1 µM,100
CO[C@@H](C)c1c(Nc2ccc([C@H](N(C)C(=O)C3CCS(=O)(=O)CC3)C(F)(F)F)cc2)cnc2cc(Cl)nn12,cell-free assay,competition with immobilised ligand,1 µM,79
Cc1cnn2ncc(-c3ccnc(N(C)C)n3)c2c1,binding,,1 µM,92
Cc1nc(C2CCN(C(=O)c3ccc(OC(F)(F)F)cc3N)CC2)c2ncc(N3CCN(C)CC3)cc2n1,cell-free assay,competition with immobilised ligand,1 µM,89
c1cnn2ncc(-c3ccnc(N4CCC45COC5)n3)c2c1,binding,,1 µM,61
CS(=O)(=O)c1cc(C2(NC(=O)c3cncc4c3cnn4-c3ccc(F)cc3)CC2)ccn1,cell-free assay,competition with immobilised ligand,1 µM,56
COc1cnc(Nc2cccc(S(N)(=O)=O)c2)nc1N1CCN(c2ccccc2)C(=O)C1,binding,competition with immobilised ligand,1 µM,87
CN(CCCC(F)(F)F)c1nccc(-c2cnn3ncccc23)n1,binding,,1 µM,100
O=C(c1ccc(Nc2ncc(Cl)c(-c3cc4ccccc4s3)n2)cc1)N1CCC(N2CCCC2)CC1,binding,competition with immobilised ligand,1 µM,20
COc1cnc(Nc2cccc(S(N)(=O)=O)c2)nc1N1CCN(c2ccccc2)CC1,binding,competition with immobilised ligand,1 µM,71
O=C(c1ccc(Nc2nccc(-c3cc4ccccc4s3)n2)cc1)N1CCC(N2CCCC2)CC1,binding,competition with immobilised ligand,1 µM,80
COc1ccc2c(c1)O[C@H](c1ccc(OC)c(OC)c1)C[C@@H]2NC(=O)C1(c2ccc3c(c2)OC(F)(F)O3)CC1,cell-free assay,competition with immobilised ligand,1 µM,84
O=C(NCCCN1CCOCC1)c1ccc(Nc2nccc(-c3cc4ccccc4s3)n2)cc1,binding,competition with immobilised ligand,1 µM,86
CS(=O)(=O)N1CCCC(NC(=O)[C@H](CCC2CCCCC2)NC(=O)c2ccc(CNC(=O)c3cnc4ccccn34)cc2)C1 (stereo partly shown),cell-free assay,competition with immobilised ligand,0.1 µM,64
C[C@H]1CCN(c2nccc(-c3cnn4ncccc34)n2)C1,binding,,1 µM,82
C[C@@H]1CN(c2cc(-c3nn(C)c4ccc(OC5(C)CC5)cc34)ncn2)C[C@H](C)O1,cell-free assay,competition with immobilised ligand,1 µM,74
COc1ncc2cc3ccccc3nc2c1C#N,cell-free assay,competition with immobilised ligand,5 µM,89
